≈ marks a conversion by molar mass, not a printed value.

Format in all cases: functional
In experiment [1] the test system is HT-29. As to the kind of experiment: Cytotoxicity against human HT-29 cells. The following applies: read-out: ED50 (the source's name). The gist of the method: (§1)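 Human lung adenocarcinoma (A549) and colon adenocarcinoma (HT-29) lines obtained from ATCC. Cytotoxicity assayed in cell culture following a previously published standard procedure.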
Experiment [2] concerns A549. As to the kind of experiment: Cytotoxicity against human A549 cells. The following applies: for EC50: Homo sapiens, A549, read-out: ED50 (the source's name). The gist of the method:
as §1

For experiment [3], the system named is P388. Nature of the experiment: Cytotoxicity against mouse P388 cells. The following applies: for EC50: Mus musculus, P388, read-out: ED50 (the source's name). The method in brief:
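Mouse lymphocytic leukemia P-388 cells obtained from an academic laboratory (University of Illinois at Chicago). Cytotoxicity assayed in cell culture following a previously published standard procedure.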

Regarding `CC(C)[C@@H](C)CC[C@@H](C)[C@H]1CC[C@H]2[C@@H]3C[C@@H](O)C4=CC=CC(=O)[C@]4(C)[C@H]3[C@H](O)C[C@]12C` [STOLONIFERONE E], in experiment [1], the EC50 was 0.0091 µg/mL (≈ 0.0212 µM). Besides, the ED50 was found to be 3.2 ×10⁻⁴ ug/ml in experiment [2] and 1.2 ×10⁻⁴ ug/ml in experiment [3].
Regarding `CCCCC/C=C\C[C@]1(OC(C)=O)C=CC(=O)/C1=C/C=C/CCCC(=O)OC` [CLAVIRIDENONE E], the results for the EC50 in experiment [1], in experiment [2] and in experiment [3] were 1.02 µg/mL (≈ 2.63 µM), 0.41 µg/mL (≈ 1.06 µM) and 0.11 µg/mL (≈ 0.283 µM), respectively.
The matching figures for `CC(C)[C@@H](C)CC[C@@H](C)[C@H]1CC[C@H]2[C@@H]3C[C@@H](O)[C@@]4(O)C=C[C@@H](O)C(=O)[C@]4(C)[C@H]3[C@H](O)C[C@]12C` [STOLONIFERONE F]: 6.46 µg/mL (≈ 14 µM), 3.69 µg/mL (≈ 7.98 µM) and 2.36 µg/mL (≈ 5.1 µM).
The matching figures for `C=C(CC[C@@H](C)[C@H]1CC[C@H]2[C@@H]3C[C@@H](O)[C@@]4(O)C=C[C@@H](O)C(=O)[C@]4(C)[C@H]3[C@H](O)C[C@]12C)C(C)C` [STOLONIFERONE G]: 5.86 µg/mL (≈ 12.7 µM), 3.58 µg/mL (≈ 7.77 µM) and 2.12 µg/mL (≈ 4.6 µM).
The matching figures for `C=C1C(=O)O[C@H]2/C=C(\C)C[C@H](OC(C)=O)/C=C(\C)C[C@H](OC(C)=O)/C=C(\C)CC[C@H]12` [CLAVIOLIDE]: 0.84 µg/mL (≈ 2.02 µM), 4.91 µg/mL (≈ 11.8 µM) and 0.38 µg/mL (≈ 0.912 µM).

For the origin of these results see ChEMBL document CHEMBL1150667, “New cytotoxic constituents from the Formosan soft corals Clavularia viridis and Clavularia violacea” (2002).
